Shown are actives, neighbours in structure and some others; about 4.9% of the full set was active somewhere.
STAT3 act-1 = IL-6 driven STAT3 reporter potentiators, primary screen, U3A cells, luciferase, luminescence, MLSCN library | IL-6 STAT3-luciferase reporter; 100% = signal with IL-6 EC80 alone | activation (% of control), % at 5.6 µM | 0.91% of 190,000 active | AID 871, 2007;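 active = activation above the screen-wide mean of compound activation plus 3 SD, cut at about 130% in these data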
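system = STAT3-luciferase reporter U3A cells | reagent = IL-6 stimulus at 33 ng/mL final | timing = 1 h compound pre-exposure, 6 h IL-6 stimulation, 37 °C | measured by = luminescence | evaluation = % activation versus median of IL-6-stimulated wells | control set = IL-6-only wells as 100% reference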
STAT1 act-1 = STAT1 signaling activators, primary screen, cell-based, HTS, luciferase reporter | NIH 3T3 STAT1-luciferase reporter, IFN-gamma, luminescence; 100% = IFN-gamma alone, no compound | activation (% of control), % at 5.5 µM | 2.6% of 200,000 active | AID 932, 2007;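 active = activation above the screen-wide mean activation plus 3 SD, cut at about 130% in these data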
STAT3 inh = IL-6 driven STAT3 reporter inhibitors, primary screen, U3A cells, luciferase, luminescence, MLSCN library. IL-6 STAT3-luciferase reporter; host cell line lacks STAT1. inhibition, % at 5.5 µM. 0.89% of 190,000 active. AID 862, 2007;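 active = inhibition above the mean inhibition across all screened compounds plus 3 SD, cut at about 44% in these data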
APP 5'UTR act = activators of APP 5'UTR luciferase reporter, primary screen, SH-SY5Y cells; 1% of 190,000 active; AID 1276, 2008; SH-SY5Y APP 5'UTR luciferase reporter, luminescence; zero percent = DMSO vehicle wells; activation, % at 2 µM;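 active = activation above a set limit, based on mean plus 3 SD of controls, cut at about 140% in these data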
NF-kB neuron act = activators of NF-kB expression in neurons, primary screen, cell-based, HTS; 1.6% of 190,000 active; human neuronal cells, NF-kB reporter expression; active compounds read high; fold change at 12.5 µM; in the data active = fold change above about 3.3
STAT1 blocker = STAT1 signaling inhibitors, primary screen, cell-based, HTS, luciferase reporter. NIH 3T3 STAT1-luciferase reporter, IFN-gamma, luminescence. 0.35% of 200,000 active. inhibition, % at 5.5 µM. AID 920, 2007;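 active = inhibition above a set limit, the mean inhibition across all tested compounds plus 3 SD, cut at about 34% in these data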
STAT3 act-2 = STAT3 reporter potentiators, retest of hits, confirmation, U3A cells, luciferase, luminescence; shares compounds with STAT3 act-1; IL-6 potentiation; U3A cells lack STAT1; 100 means same as IL-6 alone; potentiation (% of control), % at 5.7 µM; 64% of 1,200 active; AID 1267, 2008;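 active = percent activation of the STAT3 luciferase reporter above a set limit taken from the earlier primary screen, cut at about 130% in these data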
NFkB act STAT3ct = NF-kB reporter activators in human cells, counter-screen for STAT3 activator project; 11% of 1,200 active; activation (% of control), % at 5.7 µM; shares compounds with STAT3 act-1; NF-kappaB reporter activation; in the data active = activation above about 120%;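 also: reporter induced by TNF-alpha stimulation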
STAT1 act-2 = STAT1 reporter activators, IFN-gamma induced, counter-screen for STAT3 activator project, cell-based, NIH 3T3, luciferase luminescence; shares compounds with STAT3 act-1; NIH 3T3 STAT1-luciferase reporter; activation (% of control), % at 5.7 µM; 13% of 1,200 active; AID 1318, 2008;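 active = activation above the solvent-only control well mean plus 3 SD, set per screening run, cut at about 120% in these data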
Hits are given with their value; - = inactive; . = no result shown; ! = not confirmed by another sample.

SMILES | STAT3 act-1 | STAT1 act-1 | STAT3 inh | APP 5'UTR act | NF-kB neuron act | STAT1 blocker | STAT3 act-2 | NFkB act STAT3ct | STAT1 act-2
CCCn1c(=O)c(C(=O)Nc2ccccc2)c(O)c2ccccc21 | 136.7 | - | - | - | - | - | - | - | -
Cc1ccc(C)c(SCC(=O)OCC(=O)N2CC(C)OC(C)C2)c1 (centres undefined) | - | - | - | - | - | - | . | . | .
COc1ccc(CCNC(=O)COc2ncnc3ccccc23)cc1 | - | - | - | - | - | - | . | . | .
O=C(Cc1ccccc1)c1nc2ccccc2s1 | 142.7 | - | - | - | - | - | 164.3 | 127.8 | 127.7
O=C(CCS(=O)(=O)c1cccs1)Nc1ccc(C(=O)NC2CCCC2)cc1 | - | - | - | - | - | - | . | . | .
CCn1c(=O)c(C(=O)NCCc2ccccc2)c(O)c2ccccc21 | 136.6 | - | - | - | - | - | 134.4 | - | -
Cc1ccc2nc(NC(=S)NC(=O)c3cccs3)sc2c1 | 163.3 | - | - | 242.7 | 5.45 | - | 171.1 | 125.8 | 132.1
CCOC(=O)c1cc2c(C)nn(-c3ccccc3)c2s1 | 148.1 | - | - | - | . | - | - | - | -
O=c1nc(-c2ccccc2)n(-c2ccccc2)c2ncccc12 | - | - | - | - | - | - | . | . | .
Cc1cccc(C2c3[nH]c4ccccc4c3CCN2C(=O)c2cn(C)c3ccccc3c2=O)n1 (centres undefined) | 136.2 | - | - | - | - | - | - | - | -
O=C1c2ccccc2CC1Sc1nnc(-c2ccccn2)o1 (centres undefined) | 149 | - | - | - | - | - | - | - | -
CCOC(=O)C1CCN(c2ncnc3c2cnn3-c2ccccc2)CC1 | - | - | - | - | - | - | . | . | .
O=c1c2ccccc2ncn1Cc1ccco1 | 147.3 | - | - | - | - | - | 144.8 | - | -
Cc1ccc(C(=O)Nc2nccs2)cc1 | 144.3 | - | - | - | 3.54 | - | 165.1 | - | 128.0
COc1ccc(C(=O)n2nc(C)cc2Nc2ccccc2)cc1 | 167.4 | - | - | - | - | - | 152.7 | - | 136.4
O=C(Cc1c[nH]c2ccccc12)OCC(=O)c1ccccc1 | 136 | - | - | - | - | - | - | - | -
C/C(=N\NC(=O)c1nn(C)cc1Br)c1cccc(NC(=O)C(C)(C)C)c1 | - | - | - | - | - | - | . | . | .
CN(Cc1ccccc1)Cc1c[nH]c2ccccc12 | 158 | - | - | - | - | - | 141 | - | -
Cc1ccccc1NC(=O)N1CCN(c2ncccn2)CC1 | - | - | - | - | - | - | . | . | .
O=C(c1ccc(Cl)nc1)N1CCN(C/C=C/c2ccccc2)CC1 | - | - | - | - | - | - | . | . | .
CCOc1ccc(Nc2oc(-c3ccc(Cl)cc3)nc2C#N)cc1 | - | - | - | - | - | - | . | . | .
COc1ccc(C(=O)Nc2ccccc2C(=O)NC(Cc2c[nH]c3ccccc23)C(=O)O)cc1 (centres undefined) | 137.7 | - | - | - | - | - | - | - | -
Cc1ccc(O)c(N=CC2=C(O)c3ccccc3C2=O)c1 | 149.0 | - | - | - | 4.15 | - | 137.5 | 128.2 | -
COC(=O)N/N=C/c1ccc(-c2cccc(Cl)c2)o1 | - | - | - | - | - | - | . | . | .
CS(=O)(=O)NN1C(=O)c2ccccc2NC12CCCC2 | - | - | - | - | - | - | . | . | .
SMILES | STAT3 act-1 | STAT1 act-1 | STAT3 inh | APP 5'UTR act | NF-kB neuron act | STAT1 blocker | STAT3 act-2 | NFkB act STAT3ct | STAT1 act-2
CC(CC(=O)NCc1cccnc1)c1ccccc1 (centres undefined) | - | - | - | - | - | - | . | . | .
Cc1cc(NC(=O)CN2CCOCC2)n(-c2nc3ccccc3s2)n1 | 164.8 | - | - | - | - | - | 146.1 | - | -
COc1ccc(C(=O)O/N=C(/C)c2cccs2)cc1 | - | - | - | - | - | - | . | . | .
Cc1ccc(C)c(NC(=S)Nc2cccnc2)c1 | - | - | - | - | - | - | . | . | .
c1ccc(-c2nc(CSc3nnc(-c4cccs4)o3)cs2)cc1 | 160.8 | - | - | - | - | - | 167.7 | - | 121.2
CCN(CC)S(=O)(=O)c1cccc(C(=O)N/N=C/c2ccccn2)c1 | - | - | - | - | - | - | . | . | .
O=C(CNc1ccc2ccccc2c1)N/N=C/c1cc2ccccc2nc1Cl | 144.5 | - | - | - | - | - | 137.6 | - | -
Cc1cccc(NC(=O)C2c3ccccc3Oc3ccccc32)n1 | - | - | - | - | - | - | . | . | .
CCOC(=O)c1c(C)nc2sc3c(=O)n(-c4ccc(C(C)=O)cc4)cnc3c2c1-c1ccc(OC)cc1 | - | - | - | - | - | - | . | . | .
O=C(COc1cc(O)c2c(=O)c3ccccc3oc2c1)OCc1ccccc1 | . | . | . | - | . | . | . | . | .
Cc1ccc(CNC(=O)Cc2csc(Nc3nc(=S)[nH]c4ccccc34)n2)cc1 | 141 | - | - | - | - | - | 133 | - | -
CC(=O)Nc1cc(C)nn1-c1nc2ccccc2s1 | 147.8 | - | - | - | - | - | 181.1 | 122.5 | 144.2
Cc1onc(-c2ccccc2Cl)c1C(=O)Nc1nc2c(s1)CCCC2 | - | - | - | - | - | - | . | . | .
Cc1nn(-c2ccc(Cl)cc2)c(N)c1C(O)(CSc1nccn1C)C(F)(F)F (centres undefined) | 143.2 | - | - | - | - | - | 134.0 | - | -
Nc1ccc(C2=Nc3cccc4cccc(c34)N2)cc1 | 158.1 | - | - | - | - | - | 162.5 | - | -
CNC(=S)N/N=C1\C(=O)c2cccc3cccc1c23 | 138.0 | - | - | - | - | - | 142.6 | - | -
Clc1ccc(-c2cc(COc3ccc4ccccc4c3)no2)cc1 | - | - | - | - | - | - | . | . | .
O=C(Nc1nccs1)c1c(O)c2cccc3c2n(c1=O)CCC3 | 154 | - | - | - | - | - | 167 | - | -
Cc1cccc(C2c3[nH]c4ccccc4c3CCN2Cc2cnn(-c3ccc(F)cc3)c2)n1 (centres undefined) | 149.6 | - | - | - | - | - | 152.2 | - | -
CCOC(=O)c1[nH]c2ccccc2c1NC(=O)Nc1ccc(OC)cc1 | 141.3 | - | - | - | - | - | 142.6 | - | -

High-throughput results (PubChem BioAssay)
